For assay [1], the target named is c-Met kinase (Homo sapiens, UniProt P08581). The experiment in a line: Cell-free Z'-LYTE kinase assay, c-Met phosphorylation inhibition. The following applies: for % c-Met Inhibition using Cell-Free assay (5 µM dose): single 5 µM dose; for pIC50: read-out: c-Met phosphorylation inhibitory IC50, various doses. Type of assay: biochemical. The method in brief: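 Purified c-Met kinase domain, pre-phosphorylated in vitro, in a Z'-LYTE Tyr6 peptide kit. Reactions held kinase buffer, 200 µM ATP, 4 µM Tyr6 peptide, 2500 ng mL⁻¹ c-Met and test compound, run 1 h at rt. Protease development solution then added for 1 h. Read-out was the 445/520 nm fluorescence ratio. Screen at 5 µM, then various doses, N=3/dose. IC50 from non-linear regression.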
Chain of c-Met kinase (P08581 1078-1345 limits assumed): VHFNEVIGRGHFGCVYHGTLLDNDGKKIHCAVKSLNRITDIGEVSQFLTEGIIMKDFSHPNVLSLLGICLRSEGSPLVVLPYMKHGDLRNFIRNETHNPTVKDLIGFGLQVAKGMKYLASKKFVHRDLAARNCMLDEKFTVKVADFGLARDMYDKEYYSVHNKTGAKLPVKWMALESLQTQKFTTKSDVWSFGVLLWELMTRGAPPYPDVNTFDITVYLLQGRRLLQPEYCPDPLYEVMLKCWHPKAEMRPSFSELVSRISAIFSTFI

Assay [2] relates to MDA-MB-231 breast cancer cells. As to the kind of experiment: MTT cell proliferation assay, HGF-induced, MDA-MB-231. The following applies: 48 h. Type of assay: cell-based, human. The procedure, abridged: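 MDA-MB-231 cells were seeded at 1×10⁴/well (6 wells/group) in RPMI-1640 with 10% FBS overnight. They were PBS-washed and treated for 48 h at 37°C in serum-free RPMI with 40 ng/mL HGF and 10 or 40 µM test compound, or DMSO vehicle. MTT 1 mg mL⁻¹ for 4 h, DMSO solubilisation, A570. Cell number came from a standard curve, and % survival was taken relative to DMSO wells.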
In general terms: Tetrazolium dyes change colour on reduction, which living cells bring about.

Assay [3] deals with MDA-MB-231 cells. The experiment in a line: Wound-healing scratch assay. The conditions noted are these: read-out: IC50, HGF-induced cell migration; WHA, MDA-MB-231, 24 h, 40 ng/mL HGF. Type of assay: cell-based, human. The procedure, abridged:
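Scratch wounds were made with a pipette tip in overnight confluent MDA-MB-231 monolayers, then rinsed with PBS and RPMI. Test compound at various doses in serum-free medium with 40 ng/mL HGF, in triplicate, for 24 h. Cells were fixed and Giemsa-stained, and wound width measured at 0 and 24 h. % migration calculated against DMSO-treated wells, with IC50 by non-linear regression. Oleocanthal 10 µM was the positive control.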

The subject of assay [4] is MDA-MB-468 breast cancer cells. As to the kind of experiment: MTT cell proliferation assay, HGF-induced, MDA-MB-468. Type of assay: cell-based, human. The following applies: MDA-MB-468, various doses. The method in brief:
(§1)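 MDA-MB-468, MCF-7 or BT-474 cells were seeded at 1×10⁴/well (6 wells/group) in RPMI-1640 with 10% FBS and left overnight at 37°C, 5% CO₂. After a PBS wash they got serum-free RPMI with 40 ng/mL HGF plus test compound at various doses, or DMSO (≤0.1%), for 48 h. MTT (1 mg mL⁻¹) for 4 h, formazan dissolved in DMSO, A570. IC50 by non-linear regression.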

Assay [5] concerns MCF-7 breast cancer cells. As to the kind of experiment: MTT cell proliferation assay, HGF-induced, MCF-7. Type of assay: cell-based, human. The following applies: MCF-7, various doses. The method in brief: as §1
The subject of assay [6] is BT-474 breast cancer cells. As to the kind of experiment: MTT cell proliferation assay, HGF-induced, BT-474. Type of assay: cell-based, human. The following applies: BT-474, various doses. The procedure, abridged: as §1

pIC50: −log10 of the molar value. Several values for one entry are separate records, joined by “and”; a condition that tells them apart may be missing. Equal values may be shown once.

As to “6-O-α-L-(3″-O-trans-p-coumaroyl-4″-O-trans-caffeoyl)-rhamnopyrano-sylcatalpol [Compound 3]”, the “% c-Met Inhibition using Cell-Free assay (5 µM dose)” value in assay [1] turned out to be 10.9%. The “% Survival Inhibition” value in assay [2] (10 µM) is 27%; in assay [2] (40 µM), 30%.
With `C[C@@H]1O[C@@H](O[C@H]2[C@@H]3C=CO[C@@H](O[C@@H]4O[C@H](CO)[C@@H](O)[C@H](O)[C@H]4O)[C@@H]3[C@@]3(CO)O[C@@H]23)[C@H](O)[C@H](OC(=O)/C=C/c2ccc(O)cc2)[C@H]1OC(=O)/C=C/c1ccc(O)cc1` (relative stereo) [Compound 1, 6-O-α-L-(3″,4″-di-O-trans-p-coumaroyl) rhamnopyranosylcatalpol], the “% c-Met Inhibition using Cell-Free assay (5 µM dose)” value in assay [1] was 0%. Also, in assay [2] (40 µM), the “% Survival Inhibition” value came to 26%.
Consider `C[C@@H]1O[C@@H](OC(=O)/C=C/c2ccc(O)cc2)[C@H](OC(=O)/C=C/c2ccc(O)c(O)c2)[C@H](O)[C@H]1O` (relative stereo) [Compound 9, 1-O-trans-p-coumaroyl-2-O-trans-caffeoyl-α-L-rhamnopyranose], for which the pIC50 in assay [1] was 5.60; in assay [3], 6.01. Further, the “% Survival Inhibition” value in assay [2] (10 µM) was 50% and 51.3%; in assay [2] (40 µM), 80% and 79.3%. The HGF-induced proliferation entry in assay [4], in assay [5] and in assay [6] was “dose-dependent suppression” each time.
With `C[C@@H]1O[C@@H](OC(=O)/C=C/c2ccc(O)cc2)[C@H](O)[C@H](OC(=O)/C=C/c2ccc(O)c(O)c2)[C@H]1O` (relative stereo) [Compound 10, 1-O-trans-p-coumaroyl-3-O-trans-caffeoyl-α-L-rhamnopyranose], the figures for the pIC50 in assay [1] and in assay [3] were 4.90 and 5.09, respectively. The “% c-Met Inhibition using Cell-Free assay (5 µM dose)” value in assay [1] is 38.8%. Also, the “% Survival Inhibition” value was 28% and 28.2% in assay [2] (10 µM); 49% and 49.2% in assay [2] (40 µM).
For the compound `COc1ccc(C=CC(=O)OC2C(C)OC(OC3C4C=COC(OC5OC(CO)C(O)C(O)C5O)C4C4(CO)OC34)C(O)C2OC(=O)C=Cc2ccc(OC)cc2)cc1` [Compound 2, 6-O-α-L-(3″,4″-di-O-trans-p-methoxycinnamoyl)-rhamnopyranosylcatalpol], the “% c-Met Inhibition using Cell-Free assay (5 µM dose)” value in assay [1] worked out at 0%. For the same compound, the “% Survival Inhibition” value in assay [2] (40 µM) turned out to be 17%.
As to `COc1ccc(/C=C/C(=O)O[C@@H]2[C@@H](O)[C@@H](O)[C@H](O[C@H]3[C@@H]4C=CO[C@@H](O[C@@H]5O[C@H](CO)[C@@H](O)[C@H](O)[C@H]5O)[C@@H]4[C@@]4(CO)O[C@@H]34)O[C@H]2C)cc1` [Compound 8, 6-O-α-L-(4”-O-p-methoxycinnamoyl) rhamnopyranosylcatalpol], the pIC50 in assay [1] was 5.16; in assay [3] it was 4.87. For the same compound, the “% c-Met Inhibition using Cell-Free assay (5 µM dose)” value in assay [1] is given as 56.7%. The “% Survival Inhibition” value in assay [2] (10 µM) was 32%; in assay [2] (40 µM) it was 61% and 61.3%.
premnoside B [Compound 6]: the “% c-Met Inhibition using Cell-Free assay (5 µM dose)” value in assay [1] stood at 0%. Also, the “% Survival Inhibition” value in assay [2] (10 µM) turned out to be 10%; in assay [2] (40 µM), 13%.
In the same order, the values of premnoside C [Compound 7] are 0%, 13% and 18%.
Take premnoside E [Compound 4]: the “% c-Met Inhibition using Cell-Free assay (5 µM dose)” value in assay [1] worked out at 0%. In addition, the “% Survival Inhibition” value in assay [2] (40 µM) came to 7%.
For the compound premnoside G [Compound 5], the “% c-Met Inhibition using Cell-Free assay (5 µM dose)” value in assay [1] came to 0%. For the same compound, the “% Survival Inhibition” value in assay [2] (40 µM) came out at 20%.

For the origin of these results see article PMC5628144 (Phytotherapy research : PTR, 2017).
